Results: ChEMBL document CHEMBL1137992, “Long hydrocarbon chain keto diols and diacids that favorably alter lipid disorders in vivo” (J Med Chem, 2004)

Key:
Format in all cases: functional
Rattus norvegicus [1] = assay: Amount of insulin in obese Zucker rats after 2 weeks of treatment at a dose of 30 mg/kg/day
How it was run: (§1)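 Female obese Zucker rats [Crl:(Zuc)-faBR], 400–500 g, given daily oral gavage in 20% EtOH/80% PEG-200 for up to 14 days. After a 6-h fast, serum was collected pretreatment and at day 7 (orbital bleed) and day 14 (cardiac puncture) and stored at -80 °C. Insulin was measured by ELISA. Values are mean ± SEM.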

Rattus norvegicus [2] = assay: Amount of nonesterified fatty acids in obese Zucker rats at pre-treatment at a dose of 10 mg/kg/day
How it was run: (§2)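 Female Zucker fatty rats [Crl:(Zuc)-faBR], 10–12 weeks old (400–500 g), dosed once daily by oral gavage in 20% EtOH/80% PEG-200 for up to 14 days. After a 6-h fast, serum was taken pre-dose, at day 7 (orbital venous plexus, O2/CO2 anaesthesia) and at day 14 (cardiac puncture), stored at −80 °C, and assayed on a Hitachi 912 automatic analyzer. Mean ± SEM.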

Rattus norvegicus [3] = assay: Amount of nonesterified fatty acids in obese Zucker rats at pre-treatment at a dose of 0 mg/kg/day; how it was run: as §2
Rattus norvegicus [4] = assay: Amount of triglycerides in obese Zucker rats at pre-treatment at a dose of 30 mg/kg/day; how it was run: as §2
Rattus norvegicus [5] = assay: Amount of triglycerides in obese Zucker rats after 1 week of treatment at a dose of 3 mg/kg/day; how it was run: as §2
Rattus norvegicus [6] = assay: Amount of triglycerides in obese Zucker rats after 1 week of treatment at a dose of 100 mg/kg/day; how it was run: as §2
Rattus norvegicus [7] = assay: Amount of HDL-cholesterol in obese Zucker rats after 2 weeks of treatment at a dose of 3 mg/kg/day
How it was run: (§3)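 Female Zucker fatty rats [Crl:(Zuc)-faBR], 10–12 weeks old (400–500 g), dosed once daily by oral gavage in 20% EtOH/80% PEG-200 (dose volume 0.25% of body weight). Rats were fasted 6 h and bled before dosing and at day 7 (orbital plexus), and at day 14 (cardiac puncture). Serum cholesterol fractions came from Superose 6 gel-filtration lipoprotein profiles (% peak area × serum total cholesterol). Values are mean ± SEM.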

Rattus norvegicus [8] = assay: Amount of triglycerides in obese Zucker rats after 2 weeks of treatment at a dose of 30 mg/kg/day; how it was run: as §2
Rattus norvegicus [9] = assay: Amount of triglycerides in obese Zucker rats after 1 week of treatment at a dose of 0 mg/kg/day; how it was run: as §2
Rattus norvegicus [10] = assay: Amount of insulin in obese Zucker rats after 1 week of treatment at a dose of 0 mg/kg/day; how it was run: as §1
Rattus norvegicus [11] = assay: Amount of insulin in obese Zucker rats after 2 weeks of treatment at a dose of 0 mg/kg/day; how it was run: as §1
Rattus norvegicus [12] = assay: Percent decrease in nonesterified fatty acids in obese Zucker rats after 1 week of treatment at a dose of 100 mg/kg/day; set-up: scale not given: the % may be the effect or the level left
How it was run: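 Female Zucker fatty rats [Crl:(Zuc)-faBR], 10–12 weeks, 400–500 g, acclimated 7 days on chow. Compound or vehicle (20% EtOH/80% PEG-200) given by daily oral gavage for 2 weeks, 0–100 mg/kg/day. After a 6 h fast, blood was taken before dosing, at 1 wk and at 2 wk. Serum lipids, NEFA and insulin (ELISA) were measured; glucose by glucometer. HDL/non-HDL-C came from Superose 6 gel-filtration profiles. Values are % change from pretreatment, mean ± SEM.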

Rattus norvegicus [13] = assay: Amount of non-HDL-cholesterol in obese Zucker rats after 2 weeks of treatment at a dose of 0 mg/kg/day; how it was run: as §3
Rattus norvegicus [14] = assay: Amount of glucose in obese Zucker rats after 1 week of treatment at a dose of 3 mg/kg/day
How it was run: (§4)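 Female Zucker fatty rats [Crl:(Zuc)-faBR], 10–12 weeks old (400–500 g), gavaged daily with vehicle (20% EtOH/80% PEG-200, 0.25% of body weight) or compound. After a 6-h fast, blood glucose was read by glucometer from tail-prick blood of unanesthetized rats before dosing and after 1 and 2 weeks. Values are mean ± SEM.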

Rattus norvegicus [15] = assay: Amount of insulin in obese Zucker rats at pre-treatment at a dose of 100 mg/kg/day; how it was run: as §1
Rattus norvegicus [16] = assay: Amount of insulin in obese Zucker rats after 2 weeks of treatment at a dose of 3 mg/kg/day; how it was run: as §1
Rattus norvegicus [17] = assay: Amount of non-HDL-cholesterol in obese Zucker rats after 1 week of treatment at a dose of 0 mg/kg/day; how it was run: as §3
Rattus norvegicus [18] = assay: Amount of glucose in obese Zucker rats at pre-treatment at a dose of 10 mg/kg/day; how it was run: as §4
Rattus norvegicus [19] = assay: Amount of nonesterified fatty acids in obese Zucker rats after 1 week of treatment at a dose of 30 mg/kg/day; how it was run: as §2
Rattus norvegicus [20] = assay: Amount of HDL-cholesterol in obese Zucker rats after 2 weeks of treatment at a dose of 100 mg/kg/day; how it was run: as §3
Rattus norvegicus [21] = assay: Amount of non-HDL-cholesterol in obese Zucker rats after 1 week of treatment at a dose of 3 mg/kg/day; how it was run: as §3
Rattus norvegicus [22] = assay: Amount of HDL-cholesterol in obese Zucker rats after 2 weeks of treatment at a dose of 30 mg/kg/day; how it was run: as §3
Rattus norvegicus [23] = assay: Amount of glucose in obese Zucker rats after 1 week of treatment at a dose of 100 mg/kg/day; how it was run: as §4
Rattus norvegicus [24] = assay: Amount of glucose in obese Zucker rats after 1 week of treatment at a dose of 0 mg/kg/day; how it was run: as §4
Rattus norvegicus [25] = assay: Amount of glucose in obese Zucker rats at pre-treatment at a dose of 3 mg/kg/day; how it was run: as §4
Rattus norvegicus [26] = assay: Amount of insulin in obese Zucker rats after 1 week of treatment at a dose of 100 mg/kg/day; how it was run: as §1
Rattus norvegicus [27] = assay: Amount of HDL-cholesterol in obese Zucker rats at pre-treatment at a dose of 30 mg/kg/day; how it was run: as §3
Rattus norvegicus [28] = assay: Amount of nonesterified fatty acids in obese Zucker rats after 2 weeks of treatment at a dose of 0 mg/kg/day; how it was run: as §2
Rattus norvegicus [29] = assay: Amount of HDL-cholesterol in obese Zucker rats after 1 week of treatment at a dose of 0 mg/kg/day; how it was run: as §3
Rattus norvegicus [30] = assay: Amount of insulin in obese Zucker rats after 2 weeks of treatment at a dose of 10 mg/kg/day; how it was run: as §1
Rattus norvegicus [31] = assay: Amount of HDL-cholesterol in obese Zucker rats at pre-treatment at a dose of 100 mg/kg/day; how it was run: as §3
Rattus norvegicus [32] = assay: Amount of HDL-cholesterol in obese Zucker rats after 1 week of treatment at a dose of 3 mg/kg/day; how it was run: as §3
Rattus norvegicus [33] = assay: Amount of insulin in obese Zucker rats at pre-treatment at a dose of 3 mg/kg/day; how it was run: as §1
Rattus norvegicus [34] = assay: Amount of insulin in obese Zucker rats after 1 week of treatment at a dose of 3 mg/kg/day; how it was run: as §1
Rattus norvegicus [35] = assay: Amount of non-HDL-cholesterol in obese Zucker rats after 2 weeks of treatment at a dose of 30 mg/kg/day
How it was run: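 Female obese Zucker fatty rats [Crl:(Zuc)-faBR], 10–12 weeks old (400–500 g), on chow. Compound in 20% EtOH/80% PEG-200 (v/v) given by daily oral gavage. After a 6-h fast, serum was taken before dosing and at 7 days (orbital plexus), and at 14 days (cardiac puncture). Lipoprotein cholesterol came from Superose 6HR gel-filtration profiles × serum total cholesterol. Mean ± SEM.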

CC(C)(CO)CCCCC(=O)CCCCC(C)(C)CO
Activity (Rattus norvegicus [1]): 9.8 ng/mL
Activity (Rattus norvegicus [2]): 1.2 mg/dL
Activity (Rattus norvegicus [3]): 1.2 mg/dL
Activity (Rattus norvegicus [4]): 998 mg/dL
Activity (Rattus norvegicus [5]): 800 mg/dL
Activity (Rattus norvegicus [6]): 485 mg/dL
Activity (Rattus norvegicus [7]): 39 mg/dL
Activity (Rattus norvegicus [8]): 985 mg/dL
Activity (Rattus norvegicus [9]): 1114 mg/dL
Activity (Rattus norvegicus [10]): 8.7 ng/mL
Activity (Rattus norvegicus [11]): 7.7 ng/mL
Activity (Rattus norvegicus [12]): -30%
Activity (Rattus norvegicus [13]): 30 mg/dL
Activity (Rattus norvegicus [14]): 106 mg/dL
Activity (Rattus norvegicus [15]): 9.6 ng/mL
Activity (Rattus norvegicus [16]): 7.8 ng/mL
Activity (Rattus norvegicus [17]): 36 mg/dL
Activity (Rattus norvegicus [18]): 112 mg/dL
Activity (Rattus norvegicus [19]): 1.1 mg/dL
Activity (Rattus norvegicus [20]): 79 mg/dL
Activity (Rattus norvegicus [21]): 25 mg/dL
Activity (Rattus norvegicus [22]): 61 mg/dL
Activity (Rattus norvegicus [23]): 120 mg/dL
Activity (Rattus norvegicus [24]): 118 mg/dL
Activity (Rattus norvegicus [25]): 118 mg/dL
Activity (Rattus norvegicus [26]): 10.9 ng/mL
Activity (Rattus norvegicus [27]): 43 mg/dL
Activity (Rattus norvegicus [28]): 1.6 mg/dL
Activity (Rattus norvegicus [29]): 39 mg/dL
Activity (Rattus norvegicus [30]): 7.8 ng/mL
Activity (Rattus norvegicus [31]): 45 mg/dL
Activity (Rattus norvegicus [32]): 43 mg/dL
Activity (Rattus norvegicus [33]): 8.8 ng/mL
Activity (Rattus norvegicus [34]): 7.5 ng/mL
Activity (Rattus norvegicus [35]): 38 mg/dL
